Screening results from PubChem.
Insulin prom act – TRM-6 insulin promoter activation. TRM-6 cells (human fetal islet line), insulin promoter eGFP reporter, imaging; plate-scaled: unstimulated 0, stimulated control 100. activation, % at 2 µM. 0.81% of 130,000 active. AID 1296;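 active means activation at 2 µM above a set limit, confirmed on inspection of the cell images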;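 further: share of cells whose green reporter signal exceeds an intensity cutoff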
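Material: TRM-6 insulin promoter–eGFP reporter cells. Buffer or medium: Low-glucose (5.5 mM) medium with tamoxifen. Probe or stimulus: tamoxifen at 0.75 µM added at seeding for reporter induction. Times: tamoxifen pre-incubation 15 h overnight, then compound exposure 48 h at 37 °C. Detection: high-content imaging of fixed cells with Hoechst nuclear stain.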
Starred values were filed as active, the others as inactive; [ ] = dose if it differs, or a comment. Only a selection was taken, and hits are over-represented in it overall.

SMILES	Insulin prom act
c1ccc(CSc2ccc(-c3cccnc3)nn2)nc1	0
CSc1nn2c(C)c(C)c(C)nc2c1C#N	322*
CC(C)(C)C(=O)Nc1cccc2[nH]ncc12	0
CNC(=O)c1sc(-c2ccccn2)nc1C	8
Cc1cc(Cl)ccc1OCC(=O)Nc1ccccc1N1CCOCC1	363
CCOc1ncccc1C(=O)N1CCN(Cc2ccc3c(c2)OCO3)CC1	7
O=C(N/N=C/c1cccnc1)c1ccccc1[N+](=O)[O-]	-3
COc1cc(C(=O)c2ccccc2)c(OC)cc1C(=O)Nc1ccc(O)cc1	-71
Cc1ccc2nc(/C(C#N)=C\c3cc(C)n(-c4cccc([N+](=O)[O-])c4)c3C)[nH]c2c1	0
CCCC(=O)Nc1ccc(Br)c(Cl)c1	443*
O=C1c2cccc3c(O)ccc(c23)C(=O)N1Cc1ccccc1	233*
CCOC(=O)COc1c(/C=N\OC)cc(Cl)cc1OC	136
COCCCN1CN(Cc2ccccc2)CNC1=S	-2
Cc1cccc(-c2nc(CN3CCCC(C(=O)NC4CCC(C)CC4)C3)c(C)o2)c1 (stereo not given)	136*
Cn1c(SCC(=O)Nc2ccc(N3CCOCC3)c(Cl)c2)nnc1-c1ccccc1	800*
COc1ccc(OC)c(C2C(C(C)=O)=C(O)C(=O)N2Cc2cccnc2)c1 (stereo not given)	-9
CCOc1ccc(CC(=O)C2=C(N3CCOCC3)CC(C)(C)CC2=O)cc1OCC	6
Cc1ccc(S(=O)(=O)Nc2cccc(C(=O)Nc3cc(C)ccn3)c2)cc1	7
Cc1ccccc1Nc1nc(N)nc(CN(C)Cc2ccccc2Cl)n1	0
CC(C)Cn1c(SCC(=O)c2ccc(Cl)s2)nnc1-c1ccco1	0
Cc1onc(-c2ccccc2Cl)c1C(=O)Nc1ccc(N2CCOCC2)cc1	7
CCSc1nnc(-c2cc(Br)ccc2N=Cc2c(C)[nH]n(-c3ccccc3)c2=O)c(=O)[nH]1	356*
Cc1cccc(N(C)c2cc(C)nc3nc(C)nn23)c1	50
Cc1ccc(NC(=O)COC(=O)CCC(=O)c2cccs2)cc1	8
Cc1ccc(C(=O)OCC2OC3OC(C)(C)OC3C2O)cc1 (stereo not given)	10
SMILES	Insulin prom act
CC(C)(CSc1nncn1N)NS(=O)(=O)c1ccc(Cl)cc1	-77
CC(C)(C)NC(=O)c1ccncc1	10
CCOC(=O)c1cccc(NC(=O)Cn2c(CC(=O)N3CCCC3)nc3ccccc32)c1	3
Cc1ccc(S(=O)(=O)N(CCC(=O)O)c2ccccc2)cc1	-64
N#CC1=C(SCc2ccccc2Cl)NC(=O)C(C(N)=O)C1 (stereo not given)	9
O=C(NCCc1ccccn1)C1CCN(S(=O)(=O)c2ccc3ccccc3c2)CC1	106
COC(=O)c1sccc1-n1cccc1C(=O)C(=O)N1CC(C)OC(C)C1 (stereo not given)	329
O=c1[nH]c(CN2CCN(S(=O)(=O)c3ccccc3C(F)(F)F)CC2)nc2sc3c(c12)CCCC3	-3
OCCN(Cc1ccccc1)Cc1cccc(F)c1	81*
CCOCc1nnc(NC(=O)c2ccco2)s1	144
CCn1c(SCC(=O)N2CCCC(C)C2)nnc1-c1ccc(S(=O)(=O)N2CCN(C)CC2)cc1 (stereo not given)	81*
CCN1C(=O)c2cccc3c(S(=O)(=O)Nc4ccccc4OC)ccc1c23	109
CC(Cc1ccccc1)C(=O)NCc1ccncc1 (stereo not given)	-5
Cc1[nH]c2ccccc2c1Cc1nnc(SCCC#N)o1	0
Cc1cccc(NC(=O)CN2NS(=O)(=O)c3ccccc3C2=O)c1	3
CCCCNc1c(N)n(CCCC)c(=O)[nH]c1=O	-9
COc1ccc(OC)c(NC(=O)CSc2nnc(CNC(=O)COc3ccc(Cl)cc3)o2)c1	129*
Cc1c(C(=O)OC(C)C)sc(NC(=O)C2CCCO2)c1C(=O)OC(C)C (stereo not given)	3
O=C(CN1CCC(n2cnc3cc(F)ccc32)CC1)Nc1ccccc1Br	-7
CCCN1C(=O)/C(=C/c2ccc(N3CCCC3)c(C)c2)NC1=S	92*
CCOc1ccccc1NC(=S)NNS(=O)(=O)c1c(C)cc(C)cc1C	8
O=C(c1cc2sccc2n1Cc1ccccc1)N1CCN(c2nc3ccccc3s2)CC1	0
CSc1nc(C)cc(/C=C\c2ccccc2)c1C#N	107
CSC(=NNC(=O)c1ccc(O)cc1)SC	5
COc1ccc(C(=O)c2oc3ccccc3c2N)cc1	306
SMILES	Insulin prom act
CCCc1nnc(SCC(=O)N2CCCCC2)n1CCCOC	5
Cc1ccsc1C=C1C(=O)c2ccccc2C1=O	312*
COc1ccc(OCCN2C(=O)c3ccccc3C2=O)cc1	108
Cc1ccc(OCn2c(=O)sc3ccccc32)cc1	437*
CC1CCN(S(=O)C23CC4CC(CC(C4)C2)C3)CC1 (stereo not given)	5
COC(=O)c1cccc(NC(=O)CCSc2ccc(Cl)cc2)c1C	3
O=C1C(C2=C(O)c3ccccc3C2=O)=Nc2ccccc21	440*
CC1CC(C)CN(C(=O)Cn2c(SCC(=O)N3CCc4ccccc4C3)nc3ccccc32)C1 (stereo not given)	107
COc1ccc(S(=O)(=O)Nc2cc3c4c(oc3c3ccccc23)CC(C)(C)CC4=O)cc1	87*
CC(=O)Nc1ccc(/C(C)=N/NC(=O)c2ccccc2Cl)cc1	-6
Cc1ccc(OCCCC(=O)NC(C)c2ccccc2)cc1 (stereo not given)	0
Cc1ccc2nc(Nc3ccc4[nH]c(=O)[nH]c4c3)c(-n3nc(C)cc3C)nc2c1	-28
O=C(CN1CCCc2ccccc21)NCc1ccccc1Cl	9
Cn1c(=O)c2c(nc(CN3CCN(Cc4ccccc4)CC3)n2Cc2ccccc2)n(C)c1=O	-80
COc1ccc(/C=C2/C(=O)N(c3nc4ccccc4s3)N=C2CSc2ccc(Cl)cc2)cc1	-7
CC(C)(C)c1csc(NC(=O)Cn2c(=O)oc3ccccc32)n1	429*
Cc1ccc(C2NNC(=O)C2NC(=O)c2ccccc2)cc1 (stereo not given)	0
Fc1ccc(-c2cc(C(F)(F)F)n3ncnc3n2)cc1	235*
Cc1c(N2C(=O)/C(=C\c3ccc(N(C)C)cc3)N(C)C2=S)c(=O)n(-c2ccccc2)n1C	139
CC(C)CCN1CCN(CC(c2ccccc2)c2ccccc2)CC1CCO (stereo not given)	8
Cc1csc(NC(=O)c2ccccc2C(=O)O)n1	7
COc1cccc(/C=C/C(=O)OCC(=O)Nc2ccc(N3CCOCC3)cc2)c1OC	0
COc1ccc([N+](=O)[O-])cc1NC(=O)CC(c1ccccc1)c1ccccc1	193
O=CN1CCN(C(=O)c2ccc(-c3nc4ccccc4s3)s2)CC1	7
O=C(Nc1cccc2ccccc12)N1CCOCC1	3
CC(C)CCN1CCNC(=O)C1CC(=O)Nc1ccc(F)cc1 (stereo not given)	186*
CC(C)C(NS(=O)(=O)c1cccs1)C(=O)NCCN1CCN(c2ccccc2)CC1 (stereo not given)	-6
COc1cccc(C(=O)Nc2ccc(Cl)c(C(F)(F)F)c2)c1	8
